{"data": "Measured values gathered from unrelated publications", "target": "Mitogen-activated protein kinase kinase kinase kinase 3 (MAP4K3, Homo sapiens, UniProt Q8IVH8)", "One construct used (Q8IVH8 1-894)": "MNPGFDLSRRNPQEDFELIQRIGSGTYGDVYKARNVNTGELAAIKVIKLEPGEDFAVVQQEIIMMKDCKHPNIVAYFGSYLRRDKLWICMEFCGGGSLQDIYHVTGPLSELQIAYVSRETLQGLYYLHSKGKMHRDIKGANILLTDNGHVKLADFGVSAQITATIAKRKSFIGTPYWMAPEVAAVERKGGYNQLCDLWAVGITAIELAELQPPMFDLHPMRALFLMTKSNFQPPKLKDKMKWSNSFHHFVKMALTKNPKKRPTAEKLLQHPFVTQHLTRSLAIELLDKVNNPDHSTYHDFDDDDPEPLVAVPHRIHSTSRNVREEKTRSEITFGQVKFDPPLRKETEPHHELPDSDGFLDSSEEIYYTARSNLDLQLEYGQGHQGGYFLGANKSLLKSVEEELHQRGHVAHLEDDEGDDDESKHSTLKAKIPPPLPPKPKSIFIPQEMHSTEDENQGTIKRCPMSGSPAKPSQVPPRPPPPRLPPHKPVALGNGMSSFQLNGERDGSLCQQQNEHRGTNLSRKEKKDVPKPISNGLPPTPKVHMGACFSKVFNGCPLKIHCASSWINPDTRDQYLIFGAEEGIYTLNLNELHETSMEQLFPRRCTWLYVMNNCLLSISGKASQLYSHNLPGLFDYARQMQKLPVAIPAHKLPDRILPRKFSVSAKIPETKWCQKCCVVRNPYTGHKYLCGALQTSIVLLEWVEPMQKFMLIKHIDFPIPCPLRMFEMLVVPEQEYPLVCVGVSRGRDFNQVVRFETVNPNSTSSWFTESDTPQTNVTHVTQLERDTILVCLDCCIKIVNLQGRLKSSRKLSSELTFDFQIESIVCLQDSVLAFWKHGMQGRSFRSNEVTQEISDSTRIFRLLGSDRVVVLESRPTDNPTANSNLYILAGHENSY", "note": "Each line is one published result; the experiments were not run side by side."}
{"SMILES": "N[C@@H]1CCN(c2nccc(-c3cnn4ncccc34)n2)C1", "observed": "binding", "tested at": "1 µM", "remaining binding": "76%"}
{"SMILES": "COc1ncc2cc3ccccc3nc2c1C#N", "observed": "cell-free assay", "technique": "competition with immobilised ligand", "tested at": "5 µM", "remaining binding": "100%"}
{"SMILES": "CCS(=O)(=O)c1cc2cc(C[C@@](O)(CC(C)(C)c3ccc(F)cc3C(N)=O)C(F)(F)F)[nH]c2cn1", "observed": "cell-free assay", "technique": "competition with immobilised ligand", "tested at": "1 µM", "remaining binding": "82%"}
{"SMILES": "F[C@@H]1CCN(c2nccc(-c3cnn4ncccc34)n2)C1", "observed": "binding", "tested at": "1 µM", "remaining binding": "100%"}
{"SMILES": "CC1=C(C#N)[C@@H](c2ccc3[nH]nc(C)c3c2)C(C#N)=C(c2ccc(Cl)cc2)N1", "observed": "cell-free assay", "technique": "competition with immobilised ligand", "tested at": "1 µM", "remaining binding": "100%"}
{"SMILES": "CN(c1nccc(-c2cnn3ncccc23)n1)C1CC1", "observed": "binding", "tested at": "1 µM", "remaining binding": "100%"}
{"SMILES": "CCN1CCN(Cc2ccc(C(=O)Nc3ccc(C)c(Oc4ccc5c(c4)CC(=O)N5)c3)cc2C(F)(F)F)CC1", "observed": "binding", "technique": "competition with immobilised ligand", "tested at": "1 µM", "remaining binding": "76%"}
{"SMILES": "O=C(Nc1cccnn1)N1CCC(=Cc2cccc(Oc3ccc(C(F)(F)F)cn3)c2)CC1", "observed": "cell-free assay", "technique": "competition with immobilised ligand", "tested at": "1 µM", "remaining binding": "100%"}
{"SMILES": "O=C(c1ccc(Nc2ncc(Cl)c(-c3cc4ccccc4s3)n2)cc1)N1CCC(N2CCCC2)CC1", "observed": "binding", "technique": "competition with immobilised ligand", "tested at": "1 µM", "remaining binding": "40%"}
{"SMILES": "CNC(=O)[C@@H]1CC[C@@H](n2c(-c3ccc4cnccc4c3)nc3ccc(C(=O)NCc4cccc(C(N)=O)c4)cc32)C1", "observed": "binding", "technique": "competition with immobilised ligand", "tested at": "1 µM", "remaining binding": "100%"}
{"SMILES": "Cc1c(C(=O)O)cc(-c2ccc(C3CCNCC3)cc2)c2ccc(-c3ccc(C(F)(F)F)cc3)cc12", "observed": "binding", "technique": "competition with immobilised ligand", "tested at": "1 µM", "remaining binding": "100%"}
{"SMILES": "COc1cnc(Nc2cccc(S(N)(=O)=O)c2)nc1N1CCN(c2ccccc2)C(=O)C1", "observed": "binding", "technique": "competition with immobilised ligand", "tested at": "1 µM", "remaining binding": "95%"}
{"SMILES": "O=C(Nc1c[nH]nc1C(=O)NC1CCNCC1)c1cc(F)cc(F)c1", "observed": "binding", "technique": "competition with immobilised ligand", "tested at": "1 µM", "remaining binding": "74%"}
{"SMILES": "O=C(O)c1cc(-c2ccc(C3CCNCC3)cc2)c2ccc(-c3ccc(C(F)(F)F)cc3)cc2c1", "observed": "cell-free assay", "technique": "competition with immobilised ligand", "tested at": "1 µM", "remaining binding": "100%"}
{"SMILES": "Cc1cnn2ncc(-c3ccnc(N(C)C)n3)c2c1", "observed": "binding", "tested at": "1 µM", "remaining binding": "100%"}
{"SMILES": "O=C(NCCCN1CCOCC1)c1ccc(Nc2ncc(Cl)c(-c3ccc(Cl)s3)n2)cc1", "observed": "binding", "technique": "competition with immobilised ligand", "tested at": "1 µM", "remaining binding": "38%"}
{"SMILES": "CN(C)c1nccc(-c2cnn3ncccc23)n1", "observed": "binding", "tested at": "1 µM", "remaining binding": "100%"}
{"SMILES": "CC(C)(O)c1cncc(-c2nc3ccc(F)cc3n2C2CC2)c1", "observed": "cell-free assay", "technique": "competition with immobilised ligand", "tested at": "1 µM", "remaining binding": "100%"}
{"SMILES": "c1cnn2ncc(-c3ccnc(N4CCC45COC5)n3)c2c1", "observed": "binding", "tested at": "1 µM", "remaining binding": "88%"}
{"SMILES": "O=C(NCCCN1CCOCC1)c1ccc(Nc2nccc(-c3cc4ccccc4s3)n2)cc1", "observed": "binding", "technique": "competition with immobilised ligand", "tested at": "1 µM", "remaining binding": "65%"}
